Legend:
[1] = Selectivity index, ratio of CC50 for HEK293T cells to EC50 for full length Gaussia princeps Gluc-tagged Chikungunya virus IMT; format: toxicity; details: human, read-out: Ratio CC50/EC50
Chikungunya virus = experiment: Antiviral activity against full length Gaussia princeps Gluc-tagged Chikungunya virus IMT infected in HEK293T cells assessed as reduction in virus infection after 24 hrs by Gaussia luciferase reporter gene assay; format: functional, cell-based; details: HEK-293T
[2] = Half life in human liver microsomes; format: ADME, microsome
How it was run: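 Compounds were incubated with human liver microsomes. Half-life = ln(2)/slope, where the slope is ln(% detected) plotted against time, using the mean of at least 3 independent experiments.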

[3] = Cytotoxicity against HEK293T cells assessed as reduction in cell viability after 24 hrs by CellTiter-Glo luminescent assay; format: cell-based, HEK-293T; details: human
How it was run: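 HEK 293T cell viability was measured by CellTiter-Glo luminescence after 24 h exposure to serial dilutions. Data were normalized to untreated cells (100%) and reagent background (0%). CC50, the concentration reducing viability by 50%, came from a five-parameter asymmetric fit.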

SMILES | selectivity ratio [1] | EC50 (Chikungunya virus) [µM] | half-life [2] [min] | CC50 at 24 h [3] [µM]
CCCNC(=O)C1CCN(C(=O)c2ccc(Br)n2Cc2ccc(OC)cc2)CC1 | > 6 | 16.8 | 7.32 | > 100
CCCNC(=O)[C@@H]1CCCN1C(=O)c1cc2sc(Br)cc2n1Cc1ccc(OC)cc1 | 3.4 | 21.2 | 18.2 | 72.4
CCCNC(=O)C1CCN(C(=O)c2cc3sc(-c4ccccc4F)cc3n2Cc2ccc(OC)cc2)CC1 | – | – | 35.5 | –
CCCNC(=O)[C@@H]1C[C@H]2CCC[C@@H](C1)[C@H]2NC(=O)c1cc2sc(Br)cc2n1Cc1ccc(OC)cc1 | – | > 100 | – | > 100
CCCNC(=O)C1CCN(C(=O)c2cc3cc(Br)sc3n2Cc2ccc(OC)cc2)CC1 | > 7.3 | 13.6 | 7.61 | > 100
CCCNC(=O)C1CCN(C(=O)c2cc3[nH]cnc3n2Cc2ccc(OC)cc2)CC1 | > 2.3 | 42.8 | 76.2 | > 100
CCCNC(=O)C1CCN(C(=O)c2cc3sc(Br)cc3n2Cc2ccc(OC)cc2)CC1 | > 32 | 3.1 | 2.91 | > 100
CCCNC(=O)C1CCN(C(=O)c2cc3sccc3n2Cc2ccc(Cl)cc2)CC1 | – | – | 10.3 | –
CCCNC(=O)[C@H]1[C@@H]2CCC[C@H]1CN(C(=O)c1cc3sc(Br)nc3n1Cc1ccc(OC)cc1)C2 | 4.3 | 13.4 | 2.89 | 57.5
CCCNC(=O)[C@H]1CC[C@H](NC(=O)c2cc3sc(Br)cc3n2Cc2ccc(OC)cc2)CC1 | > 7 | 14.3 | 3.97 | > 100
CCCNC(=O)[C@@H]1C[C@H]2CCC[C@@H](C1)[C@@H]2NC(=O)c1cc2scnc2n1Cc1ccc(OC)cc1 | > 2.2 | 11.4 | 44.6 | > 25
CCCNC(=O)[C@@H]1C[C@H]2CCC[C@@H](C1)[C@@H]2NC(=O)c1cc2sc(Br)cc2n1Cc1ccc(OC)cc1 | > 7.1 | 14 | 45.1 | > 100
CCCNC(=O)C1CN(C(=O)c2cc3sc(Br)cc3n2Cc2ccc(OC)cc2)C1 | > 7.4 | 13.6 | 7.73 | > 100
CCCNC(=O)[C@@H]1[C@@H]2CCC[C@H]1CN(C(=O)c1cc3sc(Br)cc3n1Cc1ccc(OC)cc1)C2 | > 7.9 | 12.6 | – | > 100
CCCNC(=O)C1CCN(C(=O)c2cccn2Cc2ccc(OC)cc2)CC1 | > 3.9 | 25.7 | 6.71 | > 100
CCCCC(=O)C1CCN(C(=O)c2cc3sccc3n2Cc2ccc(OC)cc2)CC1 | – | – | 6.3 | –
CCCNC(=O)C1CC12CN(C(=O)c1cc3sc(Br)cc3n1Cc1ccc(OC)cc1)C2 (stereo not given) | > 5 | 20.2 | 19.5 | > 100
CCCNC(=O)C1CCN(C(=O)c2cc3[nH]ccc3n2Cc2ccc(OC)cc2)CC1 | > 8.8 | 11.4 | 23.1 | > 100
CCCNC(=O)C1CCN(C(=O)c2cc3sc(C#N)cc3n2Cc2ccc(OC)cc2)CC1 | – | – | 11.2 | –
CCCNC(=O)C1CCN(C(=O)c2cc3sc(C)cc3n2Cc2ccc(OC)cc2)CC1 | – | – | 2.69 | –
CCCNC(=O)C1CCN(C(=O)c2cc3cc(Br)ccc3n2Cc2ccc(OC)cc2)CC1 | – | > 100 | 3.94 | > 100
CCCNC(=O)C1CCN(C(=O)c2cc3sccc3n2Cc2ccc(OC)cc2)CC1 | 2.7 | 7 | 10.6 | –
CCCNC(=O)[C@H]1CC[C@@H](NC(=O)c2cc3sc(Br)cc3n2Cc2ccc(OC)cc2)CC1 | – | > 100 | – | > 100
